# Laboratory results: ChEMBL document CHEMBL1144909, “Design, synthesis, and biological evaluation of a series of fluoroquinoanthroxazines with contrasting dual mechanisms of action against topoisomerase II and G-quadruplexes” (J Med Chem, 2003)
# Activity calls are given as the source filed them. The rule behind the calls is not given here.
# How the values were obtained:
# [1] = biological target: T1, DNA topoisomerase II (Homo sapiens) (UniProt P11388+Q02880); assay: Inhibition against decatenation activity of DNA topoisomerase II at a concentration of 3.2 uM; type: protein assay
# Procedure, shortened: (§1)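 Human topoisomerase II (2 units) was then added for 30 min at 37 °C. Sarkosyl stop; products resolved on 1% agarose with ethidium bromide; decatenated kDNA quantified by densitometry.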
# [2] = system: RPMI-8226; assay: Cytotoxicity of compound against 8226/DOX1V cells; type: functional, Homo sapiens
# Procedure, shortened: (§2)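 MTT assay. Exponentially growing cells (1–2 × 10^3 per well) seeded day 0; graded compound concentrations added day 1; on day 4, MTT (1 mg/mL in DPBS) added for 4 h at 37 °C. 8226/S (RPMI 8226 myeloma) and doxorubicin-resistant, topoisomerase II-reduced 8226/DOX1V; MCF7 breast cells. Myeloma values are the mean ± SD of four experiments; IC50 in μM.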
# [3] = Ratio of cytotoxicity of DOX1V/S cells; type: functional
# Procedure, shortened: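 Ratio of IC50 in 8226/DOX1V (doxorubicin-resistant, reduced topoisomerase II) to IC50 in parental 8226/S. Both IC50s come from a 3-day MTT assay, each the mean of four experiments.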
# [4] = system: RPMI-8226; assay: Cytotoxicity of compound against 8226/S cells; type: functional, Homo sapiens; procedure, shortened: as §2
# [5] = biological target: T2, DNA polymerase I, thermostable (Thermus aquaticus, UniProt P19821); assay: Inhibition of Taq DNA polymerase by TRAP assay
# [6] = system: MCF7; assay: Cytotoxicity of compound was tested against MCF-7 breast cancer cells; type: functional, cell-based; conditions: Homo sapiens; procedure, shortened: as §2
# [7] = biological target: T1, DNA topoisomerase II (Homo sapiens); assay: Inhibition against decatenation activity of DNA topoisomerase II at a concentration of 100 uM; type: protein assay; procedure, shortened: as §1
# [8] = biological target: T2, DNA polymerase I, thermostable; assay: Inhibition of Taq DNA polymerase
# T2 sequence (P19821 whole entry): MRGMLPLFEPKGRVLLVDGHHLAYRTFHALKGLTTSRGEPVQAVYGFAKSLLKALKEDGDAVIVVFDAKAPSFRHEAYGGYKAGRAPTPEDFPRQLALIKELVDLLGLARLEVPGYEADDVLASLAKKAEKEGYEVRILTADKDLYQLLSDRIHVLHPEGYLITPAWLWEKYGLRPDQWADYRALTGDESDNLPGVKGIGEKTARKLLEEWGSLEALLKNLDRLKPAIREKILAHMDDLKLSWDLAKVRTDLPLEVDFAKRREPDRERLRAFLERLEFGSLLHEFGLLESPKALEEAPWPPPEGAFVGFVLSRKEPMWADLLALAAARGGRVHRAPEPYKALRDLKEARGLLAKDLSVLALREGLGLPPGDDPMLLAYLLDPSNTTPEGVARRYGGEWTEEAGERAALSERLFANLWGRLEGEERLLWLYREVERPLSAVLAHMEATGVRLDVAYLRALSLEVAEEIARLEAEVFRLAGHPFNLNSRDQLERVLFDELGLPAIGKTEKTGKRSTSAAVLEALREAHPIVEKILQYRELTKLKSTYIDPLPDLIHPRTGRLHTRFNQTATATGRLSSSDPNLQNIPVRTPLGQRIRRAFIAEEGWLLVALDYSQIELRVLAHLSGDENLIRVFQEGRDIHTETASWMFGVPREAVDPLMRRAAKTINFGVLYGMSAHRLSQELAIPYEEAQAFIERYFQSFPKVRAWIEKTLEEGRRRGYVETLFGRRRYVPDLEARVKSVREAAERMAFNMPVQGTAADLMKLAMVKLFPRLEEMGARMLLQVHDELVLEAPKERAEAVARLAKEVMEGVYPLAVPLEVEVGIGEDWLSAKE
SMILES,inhibition [1] [%],IC50 [5] [µM],inhibition [7],IC50 [8] [µM],Average [2] [µM],Ratio [3],Average [4] [µM],IC50 [6] [µM]
N[C@H]1CCN(c2c(F)cc3c(=O)c(C(=O)O)cn4c3c2Oc2ccccc2-4)C1,50,–,–,–,–,–,–,–
COc1cccc2c1C(=O)c1c(O)c3c(c(O)c1C2=O)C[C@@](O)(C(=O)CO)C[C@@H]3O[C@H]1C[C@H](N)[C@H](O)[C@H](C)O1 [DOXORUBICIN],–,–,–,–,0.32,8.65,0.037,–
N[C@@H]1CCN(c2c(F)cc3c(=O)c(C(=O)O)cn4c3c2Oc2c-4ccc3c2ccc2ccccc23)C1,–,5.6,inactive,0.06,0.501,1.55,0.324,0.46

# The next lines start with results.
inhibition [1] [%],IC50 [5] [µM],inhibition [7],IC50 [8] [µM],SMILES,Average [2] [µM],Ratio [3],Average [4] [µM],IC50 [6] [µM]
–,–,inactive,5.7,N[C@H]1CCN(c2c(F)cc3c(=O)c(C(=O)O)cn4c3c2Oc2cc3c(ccc5ccccc53)cc2-4)C1,>10,–,>10,14.2
–,–,inactive,2.4,N[C@@H]1CCN(c2c(F)cc3c(=O)c(C(=O)O)cn4c3c2Oc2cc3c(ccc5ccccc53)cc2-4)C1,>10,–,5.46,4.3
–,21,inactive,0.67,N[C@H]1CCN(c2c(F)cc3c(=O)c(C(=O)O)cn4c3c2Oc2c-4ccc3c2ccc2ccccc23)C1,2.775,4.02,0.69,1.1
